Reference: ChEMBL document CHEMBL1144162, “Tetrahydropyridine-4-carboxamides as novel, potent transient receptor potential vanilloid 1 (TRPV1) antagonists” (Bioorg Med Chem, 2008)
Converted amounts (≈) assume the structure as drawn.

Legend:
[1] = target: T1, Transient receptor potential cation channel subfamily V member 1 (Homo sapiens, UniProt Q8NER1); experiment: Antagonist activity at human recombinant TRPV1 expressed in human 1321N1 cells assessed as inhibition of capsaicin-induced calcium influx by FLIPR assay; format: functional, cell-based
T1 sequence (Q8NER1 whole entry): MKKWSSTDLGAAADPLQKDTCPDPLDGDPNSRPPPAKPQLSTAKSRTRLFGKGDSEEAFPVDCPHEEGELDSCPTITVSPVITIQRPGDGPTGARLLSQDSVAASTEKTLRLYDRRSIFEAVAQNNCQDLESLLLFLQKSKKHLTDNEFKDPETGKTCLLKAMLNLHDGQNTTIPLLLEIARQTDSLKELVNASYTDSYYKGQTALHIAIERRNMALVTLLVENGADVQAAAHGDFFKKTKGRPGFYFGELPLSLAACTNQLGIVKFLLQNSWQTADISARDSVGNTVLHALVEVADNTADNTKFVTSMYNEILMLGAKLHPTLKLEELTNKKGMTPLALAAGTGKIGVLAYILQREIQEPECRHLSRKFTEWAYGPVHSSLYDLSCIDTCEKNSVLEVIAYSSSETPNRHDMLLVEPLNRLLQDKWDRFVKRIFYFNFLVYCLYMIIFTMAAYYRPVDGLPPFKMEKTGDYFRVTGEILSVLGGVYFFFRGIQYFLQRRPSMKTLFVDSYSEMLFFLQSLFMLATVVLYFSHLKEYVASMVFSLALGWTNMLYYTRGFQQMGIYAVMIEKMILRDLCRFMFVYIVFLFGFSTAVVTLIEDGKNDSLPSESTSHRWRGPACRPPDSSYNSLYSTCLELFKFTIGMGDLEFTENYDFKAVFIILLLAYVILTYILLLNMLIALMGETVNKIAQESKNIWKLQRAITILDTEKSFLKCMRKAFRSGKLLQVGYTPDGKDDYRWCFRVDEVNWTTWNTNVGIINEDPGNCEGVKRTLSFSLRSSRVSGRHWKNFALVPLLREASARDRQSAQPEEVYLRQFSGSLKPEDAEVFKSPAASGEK
Method in brief: (§1)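 Ca2+ influx in 1321N1 cells stably expressing recombinant human or rat TRPV1, grown to confluency, loaded with fluo-4 AM (2 µM in D-PBS) 1–2 h at 23 °C, washed. Compound (11-point half-log range, D-PBS) added at 10 s, capsaicin 3 min later. FLIPR fluorescence read over 240 s; peak increase minus baseline as % of 0.05 µM capsaicin control; four-parameter logistic fit for IC50; mean of ≥2 experiments in triplicate.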

Rattus norvegicus [2] = experiment: Antinociceptive activity against hyperalgesia in po dosed rat Chung neuropathic pain model; format: functional
[3] = Ratio of drug level in brain to plasma in po dosed Sprague-Dawley rat; format: ADME, organism-based
Method in brief: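 Male Sprague–Dawley rats (200–320 g), group-housed with free food and water, fasted 16 h before oral dosing. Compound given po in 10% ethanol, 20% polysorbate-80 and 70% PEG-400. Drug concentrations in brain and plasma were expressed as a [brain]:[plasma] ratio.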

Rattus norvegicus [4] = experiment: Analgesic activity against complete Freund's adjuvant-induced thermal hyperalgesia in po dosed Sprague-Dawley rat assessed as paw withdrawal latency; format: functional
Method in brief: (§2)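 Male Sprague–Dawley rats (200–320 g), food withdrawn 16 h before oral dosing. Right hindpaw injected with 150 µL of 50% CFA in saline. Thermal hyperalgesia measured 48 h later as radiant-heat paw withdrawal on a 30 °C glass surface after 30 min habituation. Vehicle: 10% ethanol, 20% polysorbate-80, 70% PEG-400. Single-dose testing used 30 µmol/kg po, n = 6/group, versus vehicle.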

Rattus norvegicus [5] = organism: Rattus norvegicus; experiment: Analgesic activity against skin incision-induced acute thermal hyperalgesia in Sprague-Dawley rat; format: functional
Method in brief: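 Under halothane (2–3%) anesthesia, a left hind paw plantar incision was made aseptically in male Sprague–Dawley rats. Rats recovered 2 h before thermal hyperalgesia testing.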

Rattus norvegicus [6] = organism: Rattus norvegicus; experiment: Analgesic activity against capsaicin-induced secondary mechanical allodynia in rat; format: functional
Rattus norvegicus [7] = organism: Rattus norvegicus; experiment: Nocifensive activity against capsaicin-induced neuropathic pain in rat; format: functional
[8] = Solubility in PEG-400; format: physicochemical
Method in brief: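 Solubility was measured in PEG-400 as an organic vehicle.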

[9] = Plasma concentration in po dosed Sprague-Dawley rat after 1 hr; format: ADME, organism-based
Rattus norvegicus [10] = experiment: Analgesic activity against complete Freund's adjuvant-induced mechanical allodynia in po dosed Sprague-Dawley rat; format: functional
[11] = target: T1, Transient receptor potential cation channel subfamily V member 1; experiment: Antagonist activity at human recombinant TRPV1 expressed in human 1321N1 cells assessed as inhibition of pH 5.5-induced calcium influx by FLIPR assay; format: functional, cell-based
Method in brief: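 Fluo-4 FLIPR Ca2+ assay in 1321N1 cells stably expressing human TRPV1, stimulated by low pH (pH 5.5) after compound preincubation. Peak fluorescence rise minus baseline is fit by a four-parameter logistic equation to give IC50.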

[12] = Apparent permeability across human Caco-2 cell membrane; format: ADME, cell-based
[13] = Aqueous solubility of the compound; format: physicochemical; conditions: buffer
[14] = target: Transient receptor potential cation channel subfamily V member 1 (Rattus norvegicus, UniProt O35433); experiment: Antagonist activity at rat TRPV1 expressed in human 1321N1 cells assessed as inhibition of capsaicin-induced calcium influx by FLIPR assay; format: functional, cell-based; method in brief: as §1
Chain of Transient receptor potential cation channel subfamily V member 1 (Rattus norvegicus, UniProt O35433) (O35433 whole entry): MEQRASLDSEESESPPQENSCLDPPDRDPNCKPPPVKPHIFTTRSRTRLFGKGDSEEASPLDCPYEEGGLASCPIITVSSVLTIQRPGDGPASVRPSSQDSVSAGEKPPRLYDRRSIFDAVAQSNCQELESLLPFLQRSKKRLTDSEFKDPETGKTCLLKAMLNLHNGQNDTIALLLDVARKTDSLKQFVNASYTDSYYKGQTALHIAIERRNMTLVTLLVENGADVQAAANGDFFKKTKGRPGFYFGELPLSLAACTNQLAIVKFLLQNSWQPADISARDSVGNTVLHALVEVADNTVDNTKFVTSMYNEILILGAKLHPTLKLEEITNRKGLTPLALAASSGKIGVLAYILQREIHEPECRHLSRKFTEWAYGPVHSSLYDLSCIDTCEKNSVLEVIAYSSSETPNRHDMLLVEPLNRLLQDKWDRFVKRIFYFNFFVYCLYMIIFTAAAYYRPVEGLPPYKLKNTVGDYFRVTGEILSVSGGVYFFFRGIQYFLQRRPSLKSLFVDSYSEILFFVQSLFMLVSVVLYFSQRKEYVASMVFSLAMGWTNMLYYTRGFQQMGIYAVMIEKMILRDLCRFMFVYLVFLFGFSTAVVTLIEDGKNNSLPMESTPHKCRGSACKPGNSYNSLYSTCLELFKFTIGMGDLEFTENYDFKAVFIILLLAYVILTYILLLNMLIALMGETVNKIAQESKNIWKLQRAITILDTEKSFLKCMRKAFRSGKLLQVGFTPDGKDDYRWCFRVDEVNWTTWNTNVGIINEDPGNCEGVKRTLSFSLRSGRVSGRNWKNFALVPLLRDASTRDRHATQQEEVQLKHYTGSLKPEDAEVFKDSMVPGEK

Rattus norvegicus [15] = organism: Rattus norvegicus; experiment: Analgesic activity against monosodium iodoacetate-induced osteoarthritis in rat; format: functional
[16] = target: T1, Transient receptor potential cation channel subfamily V member 1; experiment: Antagonist activity at human recombinant TRPV1 expressed in human 1321N1 cells assessed as inhibition of N-arachidonoyl-dopamine-induced calcium influx by FLIPR assay; format: functional, cell-based
Method in brief: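 FLIPR fluo-4 Ca2+ influx in 1321N1 cells stably expressing human TRPV1, with 3 µM NADA as the stimulus. Compound is added before agonist challenge. Peak fluorescence increase over baseline is fit to a four-parameter logistic curve to give IC50.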

Rattus norvegicus [17] = organism: Rattus norvegicus; experiment: Analgesic activity against gamma carrageenan-induced thermal hyperalgesia in Sprague-Dawley rat; format: functional
Method in brief: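 Male Sprague–Dawley rats (200–320 g) received 100 µL of 1% carrageenan in saline into the right hindpaw plantar surface. Thermal hyperalgesia was tested 2 h later by radiant heat to the plantar surface in Plexiglass cubicles on a 30 °C glass floor, after 30 min habituation.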

Rattus norvegicus [18] = experiment: Analgesic activity against complete Freund's adjuvant-induced thermal hyperalgesia in Sprague-Dawley rat assessed as paw withdrawal latency at 30 umol/kg, po; format: functional; method in brief: as §2
[19] = Half-life in po dosed Sprague-Dawley rat; format: ADME, organism-based; conditions: in vivo
[20] = target: Voltage-gated inwardly rectifying potassium channel KCNH2 (Homo sapiens, UniProt Q12809); experiment: Inhibition of human ERG
Chain of Voltage-gated inwardly rectifying potassium channel KCNH2 (Q12809 whole entry): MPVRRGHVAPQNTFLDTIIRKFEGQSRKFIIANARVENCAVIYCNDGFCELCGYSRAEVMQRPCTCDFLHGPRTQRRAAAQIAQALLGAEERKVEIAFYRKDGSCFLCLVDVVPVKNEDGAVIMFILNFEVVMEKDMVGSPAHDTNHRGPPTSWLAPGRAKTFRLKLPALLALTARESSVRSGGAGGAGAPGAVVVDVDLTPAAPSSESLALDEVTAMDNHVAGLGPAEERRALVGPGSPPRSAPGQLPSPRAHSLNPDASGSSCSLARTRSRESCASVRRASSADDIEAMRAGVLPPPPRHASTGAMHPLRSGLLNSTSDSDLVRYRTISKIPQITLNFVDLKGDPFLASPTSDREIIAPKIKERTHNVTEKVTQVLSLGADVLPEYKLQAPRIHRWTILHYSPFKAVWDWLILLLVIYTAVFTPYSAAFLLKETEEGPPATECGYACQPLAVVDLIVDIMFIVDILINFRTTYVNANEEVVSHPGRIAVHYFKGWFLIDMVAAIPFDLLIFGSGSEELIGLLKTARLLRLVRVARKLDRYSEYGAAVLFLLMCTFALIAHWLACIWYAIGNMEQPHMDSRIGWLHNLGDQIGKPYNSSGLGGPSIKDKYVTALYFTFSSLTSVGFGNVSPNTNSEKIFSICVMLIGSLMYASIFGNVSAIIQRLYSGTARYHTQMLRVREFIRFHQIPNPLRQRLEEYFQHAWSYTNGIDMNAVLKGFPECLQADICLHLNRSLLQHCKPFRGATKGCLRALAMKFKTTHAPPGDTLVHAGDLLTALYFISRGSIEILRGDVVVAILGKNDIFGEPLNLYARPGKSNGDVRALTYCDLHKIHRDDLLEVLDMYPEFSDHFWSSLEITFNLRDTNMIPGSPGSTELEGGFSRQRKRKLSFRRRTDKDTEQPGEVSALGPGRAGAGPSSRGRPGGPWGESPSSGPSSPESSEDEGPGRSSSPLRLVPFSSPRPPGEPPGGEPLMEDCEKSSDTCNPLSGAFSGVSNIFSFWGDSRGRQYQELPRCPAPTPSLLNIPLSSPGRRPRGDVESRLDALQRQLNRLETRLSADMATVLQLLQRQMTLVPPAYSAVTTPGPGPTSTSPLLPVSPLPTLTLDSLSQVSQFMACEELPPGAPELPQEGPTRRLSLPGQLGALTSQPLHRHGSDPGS

[21] = Oral bioavailability in Sprague-Dawley rat; format: ADME, organism-based; conditions: in vivo

Row | Compound | IC50 [1] [nM] | Efficacy (Rattus norvegicus [18]) [%] | other results
1 | CC(C)(C)c1ccc(NC(=O)c2ccc(-c3ccccn3)cc2)cc1 | 42 |  | 
2 | CC(C)(C)c1ccc(NC(=O)N2CCN(c3ncccc3Cl)CC2)cc1 |  |  | ED50 (Rattus norvegicus [2]): 8 µmol/kg; Kp [3]: 5; ED50 (Rattus norvegicus [4]): 8 µmol/kg
3 | O=C(Nc1ccc(S(=O)(=O)C(F)(F)F)cc1)C1=CCN(c2ncccc2C(F)(F)F)CC1 | 24 | 58 | ED50 (Rattus norvegicus [5]): 20 µmol/kg; ED50 (Rattus norvegicus [2]): > 300 µmol/kg; ED50 (Rattus norvegicus [6]): 40 µmol/kg; ED50 (Rattus norvegicus [7]): 10 µmol/kg; solubility [8]: > 100 mg/mL; concentration at 1 h [9]: 200 ng/mL; ED50 (Rattus norvegicus [10]): 76 µmol/kg; IC50 [11]: 14 nM; Papp [12]: 28.5 ×10⁻⁶ cm/s; Kp [3]: 1.5; solubility [13]: 0.033 µg/mL (≈ 6.88e-05 mM); IC50 [14]: 17 nM; ED50 (Rattus norvegicus [15]): 8 µmol/kg; IC50 [16]: 20.2 nM; ED50 (Rattus norvegicus [4]): 12 µmol/kg; ED50 (Rattus norvegicus [17]): 25 µmol/kg
4 | CC(C)(C)c1ccc(NC(=O)C2=CCN(c3ncccc3Cl)CC2)cc1 | 10 |  | 
5 | COc1cccc(NC(=O)c2ccc(-c3ccccc3)cc2)c1 | 147 |  | 
6 | O=C(Nc1ccc(Cl)c(F)c1)C1=CCN(c2ncccc2Cl)CC1 | 78 |  | 
7 | O=C(Nc1ccc(Cl)cc1)C1=CCN(c2ncccc2Cl)CC1 | 33 |  | half-life [19]: 1.7 h; Activity [20]: Active; bioavailability [21]: 16%
8 | CC(C)(C)c1ccc(NC(=O)C2=CCN(c3ccccc3F)CC2)cc1 | 265 |  | 
9 | O=C(Nc1ccc(Cl)cc1)C1=CCN(c2ncccc2C(F)(F)F)CC1 | 19 | 40 | 
10 | O=C(Nc1ccc(S(=O)(=O)C(F)(F)F)cc1)C1=CCN(c2ncccc2F)CC1 | 67 | 51 | concentration at 1 h [9]: 900 ng/mL
11 | O=C(Nc1ccc(S(=O)(=O)C(F)(F)F)cc1)C1=CCN(c2nccs2)CC1 | 95 | 37 | concentration at 1 h [9]: 2100 ng/mL
12 | CC(C)(C)c1ccc(NC(=O)C2=CCN(c3ncccc3C#N)CC2)cc1 | 78 |  | 
13 | CC(C)(C)c1ccc(NC(=O)C2=CCN(c3ccccn3)CC2)cc1 | 27 |  | 
14 | CC(C)(C)c1ccc(NC(=O)C2=CCN(c3ncccc3F)CC2)cc1 | 19 |  | 
15 | CC(C)(C)c1ccc(NC(=O)C2=CCN(c3nccs3)CC2)cc1 | 14 |  | 
16 | O=C(Nc1ccc(Cl)c(Cl)c1)C1=CCN(c2ncccc2Cl)CC1 | 124 |  | 
17 | O=C(Nc1ccc(Cl)cc1C(F)(F)F)C1=CCN(c2ncccc2Cl)CC1 | 2750 |  | 
18 | CC(C)(C)c1ccc(NC(=O)C2=CCN(c3ncccn3)CC2)cc1 | 10 |  | 
19 | CC(C)(C#N)c1ccc(NC(=O)C2=CCN(c3ncccc3C(F)(F)F)CC2)cc1 | 41 | 25 | 
20 | CC(C)(C)c1ccc(NC(=O)C2CCN(c3ncccc3Cl)CC2)cc1 | 196 |  | 
21 | CC(C)(C)c1ccc(NC(=O)C2=CCN(c3ncccc3C(F)(F)F)CC2)cc1 | 6 |  | Activity (Rattus norvegicus [18]): 28%
22 | O=C(Nc1cccc2[nH]ncc12)N[C@@H]1CCc2cc(N3CCCCC3)ccc21 | 14 |  | ED50 (Rattus norvegicus [2]): > 300 µmol/kg; ED50 (Rattus norvegicus [6]): 165 µmol/kg; ED50 (Rattus norvegicus [7]): 10 µmol/kg; ED50 (Rattus norvegicus [10]): 300 µmol/kg; Kp [3]: 0.008; IC50 [14]: 30 nM; ED50 (Rattus norvegicus [15]): 280 µmol/kg; ED50 (Rattus norvegicus [4]): 12 µmol/kg
23 | O=C(Nc1ccc(S(=O)(=O)C(F)(F)F)cc1)C1=CCN(c2ncccn2)CC1 | 44 | 53 | concentration at 1 h [9]: 380 ng/mL
24 | O=C(Nc1ccc(C(F)(F)F)cc1)C1=CCN(c2ncccc2C(F)(F)F)CC1 | 8 | 35 | 
25 | O=C(Nc1ccc(S(=O)(=O)C(F)(F)F)cc1)C1=CCN(c2ncccc2Cl)CC1 | 41 | 63 | concentration at 1 h [9]: 280 ng/mL
26 | O=C(Nc1ccc(Cl)cc1F)C1=CCN(c2ncccc2Cl)CC1 | 618 |  | 
27 | O=C(Nc1ccc(C(F)(F)F)nc1)C1=CCN(c2ncccc2C(F)(F)F)CC1 | 42 | 61 | bioavailability [21]: 3%
28 | Cc1cccnc1N1CC=C(C(=O)Nc2ccc(S(=O)(=O)C(F)(F)F)cc2)CC1 | 35 | 53 | concentration at 1 h [9]: 960 ng/mL
